Experimental data reported in ChEMBL document CHEMBL1142170, “Mechanism of activation of beta-D-2'-deoxy-2'-fluoro-2'-c-methylcytidine and inhibition of hepatitis C virus NS5B RNA polymerase” (Antimicrob Agents Chemother, 2007).

How the values were obtained:
[1] = Inhibition of HCV NS5B RNA polymerase assessed as incorporation of 32P-UMP into RNA; design: species or system Hepacivirus hominis
How it was run: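 Steady-state Ki against truncated NS5B (wild-type and S282T) on minus IRES template, 27°C, HEPES pH 7.5 with Mg2+/Mn2+/DTT and [α-32P]UTP. For ATP analog, UTP 10, GTP and CTP 100 μM, ATP and inhibitor varied. For CTP analogs, UTP 10, ATP and GTP 100 μM, CTP and inhibitor varied. Membrane-bound product counted, rates fit to competitive inhibition.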

[2] = Inhibition of HCV NS5B RNA polymerase S282T mutant assessed as incorporation of 32P-UMP into RNA; design: species or system Hepacivirus hominis
How it was run: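 Purified 21-aa C-terminally truncated NS5B (S282T; wild type for comparison) on minus-IRES template, run in 50 mM HEPES pH 7.5 with 1 mM MgCl2, 0.75 mM MnCl2, 2 mM DTT and [α-32P]UTP at 27°C. Natural substrate and inhibitor were both varied against fixed remaining NTPs (UTP 10 μM, others 100 μM). Product was membrane-captured and counted. Ki was obtained by fitting a competitive inhibition equation.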

Compound | Ki [1] | Ki [2]
C[C@@]1(O)[C@H](O)[C@@H](COP(=O)(O)OP(=O)(O)OP(=O)(O)O)O[C@H]1n1cnc2c(N)ncnc21 | 1500 nM | 21.8 µM
C[C@@]1(O)[C@H](O)[C@@H](COP(=O)(O)OP(=O)(O)OP(=O)(O)O)O[C@H]1n1ccc(N)nc1=O [2'-C-METHYLCYTIDINE TRIPHOSPHATE] | 1600 nM | 3.8 µM
C[C@@]1(F)[C@H](O)[C@@H](COP(=O)(O)OP(=O)(O)OP(=O)(O)O)O[C@H]1n1ccc(N)nc1=O [PSI-6130-TP] | 4300 nM | 2.5 µM
